Assay results as given in ChEMBL document CHEMBL5149984, “Discovery of HN37 as a Potent and Chemically Stable Antiepileptic Drug Candidate” (J Med Chem, 2021).

Experiments:
[1] = target: Potassium voltage-gated channel subfamily KQT member 2 (Rattus norvegicus) (UniProt O88943); experiment: Agonist activity at rat Kv7.2 channel expressed in CHO cells assessed as shift of half voltage of maximal activation at 10 uM by whole cell patch clamp based electrophysiological method; conditions: filed as agonist
Method in brief: (§1)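 Rat KCNQ2 cotransfected with EGFP plasmid by Lipofectamine 3000 into CHO cells (DMEM/F12, 10% FBS; split 24 h before transfection). Whole-cell recording at room temperature. Pipette: 145 mM KCl, 1 mM MgCl2, 5 mM EGTA, 10 mM HEPES, 5 mM MgATP, pH 7.3. Bath, constantly perfused: 140 mM NaCl, 5 mM KCl, 2 mM CaCl2, 1.5 mM MgCl2, 10 mM glucose, 10 mM HEPES, pH 7.4. Signals filtered at 1 kHz. Compound at 10 μM. I/I0 is outward current amplitude with over without compound. ΔV1/2 is the shift in V1/2 from Boltzmann fits of activation curves. Mean ± SEM.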

[2] = target: Potassium voltage-gated channel subfamily KQT member 2 (Rattus norvegicus) (UniProt O88943); experiment: Agonist activity at rat Kv7.2 channel expressed in CHO cells assessed as amplitude change of outward current at 10 uM by whole cell patch clamp based electrophysiological method; conditions: filed as agonist; method in brief: as §1
[3] = Neurotoxicity in po dosed Kunming mouse assessed as motor impairment after 1 hr by rotarod test; type: toxicity, organism-based; conditions: in vivo, po, 1 h
Method in brief: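 Male KM mice dosed intragastrically with compound freshly suspended in 0.5% CMC-Na. Rotarod performance scored 1 h after dosing as the fraction of animals showing motor impairment. Fisher's exact test versus vehicle; TD50 from nonlinear dose−response fit.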

[4] = organism: Mus musculus; experiment: Anticonvulsant activity in Kunming mouse assessed as reduction in MES-induced seizure after 1 hr; type: functional
Method in brief: (§2)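 MES test in male KM mice. Compounds freshly suspended in 0.5% CMC-Na and given by gavage at 20 mL/kg; 160 V stimulus through ear clips. Protection scored as absence of hindlimb tonic extension; time course at 0.25, 0.5, 1 and 2 h, otherwise tested at 1 h. ED50 from dose−response by nonlinear regression; Fisher's exact test versus vehicle.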

[5] = organism: Mus musculus; experiment: Anticonvulsant activity in Kunming mouse assessed as reduction in Sc-PTZ induced seizure after 1 hr; type: functional
Method in brief: (§3)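 sc-PTZ test in male KM mice. Compound suspended in 0.5% CMC-Na and given orally 1 h before PTZ (freshly dissolved in normal saline, 100 mg/kg). Protection against clonic seizures scored; ED50 by nonlinear regression.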

[6] = organism: Mus musculus; experiment: Anticonvulsant activity in C57BL/6 mouse 6 Hz seizure model at 32 mA measured after 1 hr; type: functional
[7] = organism: Mus musculus; experiment: Anticonvulsant activity in C57BL/6 mouse 6 Hz seizure model at 44 mA measured after 1 hr; type: functional
[8] = test system: Mus musculus; experiment: Anticonvulsant activity in MES induced Kunming mouse model of seizure at 30 mg/kg, po after 1 hr; type: functional; method in brief: as §2
[9] = test system: Mus musculus; experiment: Anticonvulsant activity in pentylenetetrazol induced Kunming mouse model of seizure at 30 mg/kg, po after 1 hr; type: functional; method in brief: as §3

Chain of Potassium voltage-gated channel subfamily KQT member 2 (Rattus norvegicus) (O88943 whole entry, the tested form may be a part): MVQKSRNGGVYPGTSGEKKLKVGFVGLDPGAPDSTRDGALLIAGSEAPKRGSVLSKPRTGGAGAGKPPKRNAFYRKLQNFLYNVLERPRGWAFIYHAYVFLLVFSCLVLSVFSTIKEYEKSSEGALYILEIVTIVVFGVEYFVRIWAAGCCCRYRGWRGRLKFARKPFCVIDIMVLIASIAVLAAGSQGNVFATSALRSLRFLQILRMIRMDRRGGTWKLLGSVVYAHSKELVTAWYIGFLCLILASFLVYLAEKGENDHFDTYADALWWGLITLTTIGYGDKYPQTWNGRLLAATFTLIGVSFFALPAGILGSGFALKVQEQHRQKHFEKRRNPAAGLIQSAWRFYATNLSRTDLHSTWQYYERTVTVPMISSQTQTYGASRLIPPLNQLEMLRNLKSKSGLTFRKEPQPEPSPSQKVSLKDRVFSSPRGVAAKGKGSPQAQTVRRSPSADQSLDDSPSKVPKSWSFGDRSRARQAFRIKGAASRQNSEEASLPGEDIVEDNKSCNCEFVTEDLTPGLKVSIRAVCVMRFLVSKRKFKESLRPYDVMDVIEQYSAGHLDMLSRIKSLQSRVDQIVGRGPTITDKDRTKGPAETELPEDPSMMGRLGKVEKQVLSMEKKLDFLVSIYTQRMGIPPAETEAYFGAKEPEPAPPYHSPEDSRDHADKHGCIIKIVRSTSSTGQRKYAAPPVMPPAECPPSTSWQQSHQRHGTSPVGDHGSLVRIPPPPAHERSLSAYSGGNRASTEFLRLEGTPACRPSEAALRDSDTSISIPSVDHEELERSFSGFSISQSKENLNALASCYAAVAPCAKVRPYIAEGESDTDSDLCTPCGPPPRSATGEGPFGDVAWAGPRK

SMILES | Activity [1] [mV] | Activity [2] | also measured
C#CCN(Cc1ccc(F)cc1)c1ccc(NC(=O)OC)cc1F | -9.06 | 1.39 | 
C#CCN(Cc1ccc(F)cc1)c1ccc(NC(=O)OC)c(F)c1 | -22 | 2.09 | 
C#CCN(Cc1ccccc1Cl)c1ccc(NC(=O)OC)cc1 | -16.5 | 2.29 | 
C#CCN(Cc1ccc(F)cc1)c1ccc(F)c(NC(=O)OC)c1 | -18.7 | 2.75 | 
C#CCN(Cc1ccc(F)cc1)c1ccc(NC(=O)OC)c(OC(F)(F)F)c1 | -13.2 | 1.24 | 
C#CCN(Cc1ccccc1F)c1ccc(NC(=O)OC)cc1 | -7.6 | 2.31 | 
C#CCN(Cc1cccc(OC)c1)c1ccc(NC(=O)OC)cc1 | -12.5 | 2.72 | 
C#CCN(Cc1ccc(F)cc1)c1ccc(NC(=O)OC)cc1Cl | -2.06 | 1.19 | 
C#CCN(Cc1ccc(F)cc1)c1c(C)cc(NC(=O)OC)cc1C | 13.5 | 0.72 | 
C#CCN(Cc1ccc(F)cc1)c1ccc(NC(=O)OCC)c(N)c1 | -47.9 | 1.53 | 
CC1(C)O[C@@H]2[C@@H](CO[C@@]3(COS(N)(=O)=O)OC(C)(C)O[C@@H]23)O1 [TOPIRAMATE] |  |  | Activity [3]: 379.2 mg/kg; ED50 [4]: 35.5 mg/kg; ED50 [5]: > 200 mg/kg; ED50 [6]: > 500 mg/kg; ED50 [7]: > 500 mg/kg
C#CCN(Cc1ccc(F)cc1)c1ccc(NC(C)=O)cc1 | -6.09 | 1.8 | 
C#CCN(Cc1ccc(F)cc1)c1cccc(NC(=O)OC)c1 | 3.6 | 1.65 | 
C#CCN(Cc1cccc(F)c1)c1ccc(NC(=O)OC)cc1 | -21.1 | 2.33 | 
C#CCN(Cc1ccc(F)cc1)c1ccc(NC(=O)OC)cc1 | -24.2 | 3.27 | Activity [8]: 50%; Activity [9]: 60%
C#CCN(Cc1ccc(Br)cc1)c1ccc(NC(=O)OC)cc1 | -25.1 | 3.75 | 
C#CCN(Cc1ccc(C)cc1)c1ccc(NC(=O)OC)cc1 | -5.77 | 1.05 | 

SMILES | Activity [1] [mV] | Activity [2] | also measured
C#CCN(Cc1ccc(F)cc1)c1ccc(NC(=O)OC)c(C#N)c1 | -5.1 | 0.52 | 
C#CCN(Cc1ccc(F)cc1)c1ccc(NC(=O)OC)c(C)c1 | -23.3 | 4.8 | 
C#CCN(Cc1ccc(F)cc1)c1ccc(NC(=O)OC)cc1C | -3.42 | 1.4 | 
CC[C@H](C(N)=O)N1CCCC1=O [LEVITIRACETAM] |  |  | Activity [3]: > 500 mg/kg; ED50 [4]: > 500 mg/kg; ED50 [5]: > 500 mg/kg; ED50 [6]: 41.5 mg/kg; ED50 [7]: 376 mg/kg
C#CCN(Cc1ccc(F)cc1)c1ccc(NC(=O)OCc2ccccc2)cc1 | -11.5 | 2.09 | 
C#CCN(Cc1ccc(F)cc1)c1ccccc1NC(=O)OC |  | 0.95 | 
C#CCN(Cc1ccc(F)cc1)c1ccc(NC(=O)OCC(C)C)cc1 | -14.3 | 1.23 | 
C#CCN(Cc1ccc(F)cc1)c1ccc(NC(=O)OC)c(Cl)c1 | -7.06 | 1.09 | 
C#CCN(Cc1ccc(F)cc1)c1ccc(NC(=O)OC)cc1C#N | -9.62 | 1.94 | 
C#CCN(Cc1ccc(F)c(F)c1)c1ccc(NC(=O)OC)cc1 | -14.9 | 2.52 | 
C#CCN(Cc1ccc(F)c(C(F)(F)F)c1)c1ccc(NC(=O)OC)cc1 | -15.6 | 1.33 | 
C#CCN(Cc1ccc(F)cc1)c1ccc(NC(=O)OC)c(C(F)(F)F)c1 | -10.4 | 1.42 | 
C#CCN(Cc1ccc(F)cc1)c1ccc(NC(=O)OCC)cc1 | -7.26 | 1.99 | 
C#CCN(Cc1ccc(F)cc1)c1ccc(NC(=O)OCC2COC(C)(C)O2)cc1 (stereo not drawn) | -3.95 | 2.11 | 
C#CCN(Cc1ccc(F)cc1)c1ccc(NC(=O)OC(C)(C)C)cc1 | -19.4 | 1.05 | 
C#CCN(Cc1ccc(F)cc1)c1ccc(NC(=O)OCC=C)cc1 | -14.5 | 1.01 | 
